According to ChEMBL document CHEMBL4038321, “Design, Synthesis, and Pharmacokinetics of a Bone-Targeting Dual-Action Prodrug for the Treatment of Osteoporosis” (J Med Chem, 2017):

Tests used:
Rattus norvegicus [1] = assay: Toxicity in Sprague-Dawley rat assessed as unusual reaction at 1.8 uCi, iv administered as bolus dose after 28 dyas; type: organism-based; conditions: in vivo
Outline: (§1)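 Same dual-label study: female Sprague Dawley rats got one IV tail-vein bolus of [3H] (8.90 µCi) plus [14C] (1.77 µCi) conjugate, total 5.0 mg/kg, in Poloxamer 188/PBS vehicle at pH 8.0. Groups of three were sacrificed up to 28 days after dosing.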

Kidney [2] = assay: Drug uptake in Sprague-Dawley rat kidney at 1.8 uCi, iv administered as bolus dose after 1 day; type: ADME, organism-based; conditions: in vivo, 24 h
Outline: (§2)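 Female Sprague Dawley rats, about 13 weeks old, in five groups of three. Single IV tail-vein bolus of mixed 3H-conjugate (8.90 µCi/rat) and 14C-conjugate (1.77 µCi/rat), total dose 5.0 mg/kg. Vehicle was 10% Poloxamer 188, brought to pH 8.0 with NaHCO3, then diluted with an equal volume of PBS. Groups were killed at 6 h, 1, 7, 14 and 28 days. Tissues and femurs were incinerated in a biological oxidizer. Values are % of administered dose, with skeleton taken as 8% of body weight, averaged over three rats.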

Bone [3] = assay: Drug uptake in Sprague-Dawley rat bone at 1.8 uCi, iv administered as bolus dose after 28 days; type: ADME, organism-based, Bone element; conditions: in vivo, 672 h; outline: as §2
Kidney [4] = assay: Drug uptake in Sprague-Dawley rat kidney at 1.8 uCi, iv administered as bolus dose after 7 days; type: ADME, organism-based; conditions: in vivo, 168 h; outline: as §2
Bone [5] = assay: Drug uptake in Sprague-Dawley rat bone at 1.8 uCi, iv administered as bolus dose after 6 hrs; type: ADME, organism-based, Bone element; conditions: in vivo; outline: as §2
Spleen [6] = assay: Drug uptake in Sprague-Dawley rat spleen at 1.8 uCi, iv administered as bolus dose after 28 days; type: ADME, organism-based; conditions: in vivo, 672 h; outline: as §2
Bone [7] = assay: Drug uptake in Sprague-Dawley rat bone at 1.8 uCi, iv administered as bolus dose after 7 days; type: ADME, organism-based, Bone element; conditions: in vivo, 168 h; outline: as §2
Liver [8] = assay: Drug uptake in Sprague-Dawley rat liver at 1.8 uCi, iv administered as bolus dose after 1 day; type: ADME, organism-based; conditions: in vivo, 24 h; outline: as §2
Heart [9] = assay: Drug uptake in Sprague-Dawley rat heart at 1.8 uCi, iv administered as bolus dose after 6 hrs; type: ADME, organism-based; conditions: in vivo; outline: as §2
Bone [10] = assay: Drug uptake in Sprague-Dawley rat bone at 1.8 uCi, iv administered as bolus dose after 14 days; type: ADME, organism-based, Bone element; conditions: in vivo, 336 h; outline: as §2
Brain [11] = assay: Drug uptake in Sprague-Dawley rat brain at 1.8 uCi, iv administered as bolus dose after 1 day; type: ADME, organism-based; conditions: in vivo, 24 h; outline: as §2
Liver [12] = assay: Drug uptake in Sprague-Dawley rat liver at 1.8 uCi, iv administered as bolus dose after 6 hrs; type: ADME, organism-based; conditions: in vivo; outline: as §2
Liver [13] = assay: Drug uptake in Sprague-Dawley rat liver at 1.8 uCi, iv administered as bolus dose after 14 days; type: ADME, organism-based; conditions: in vivo, 336 h; outline: as §2
Heart [14] = assay: Drug uptake in Sprague-Dawley rat heart at 1.8 uCi, iv administered as bolus dose after 1 day; type: ADME, organism-based; conditions: in vivo, 24 h; outline: as §2
Brain [15] = assay: Drug uptake in Sprague-Dawley rat brain at 1.8 uCi, iv administered as bolus dose after 6 hrs; type: ADME, organism-based; conditions: in vivo; outline: as §2
Kidney [16] = assay: Drug uptake in Sprague-Dawley rat kidney at 1.8 uCi, iv administered as bolus dose after 14 days; type: ADME, organism-based; conditions: in vivo, 336 h; outline: as §2
Liver [17] = assay: Drug uptake in Sprague-Dawley rat liver at 1.8 uCi, iv administered as bolus dose after 28 days; type: ADME, organism-based; conditions: in vivo, 672 h; outline: as §2
Liver [18] = assay: Drug uptake in Sprague-Dawley rat liver at 1.8 uCi, iv administered as bolus dose after 7 days; type: ADME, organism-based; conditions: in vivo, 168 h; outline: as §2
Rattus norvegicus [19] = assay: Toxicity in Sprague-Dawley rat assessed as behavioral change at 1.8 uCi, iv administered as bolus dose after 28 dyas; type: organism-based; conditions: in vivo; outline: as §1
Spleen [20] = assay: Drug uptake in Sprague-Dawley rat spleen at 1.8 uCi, iv administered as bolus dose after 1 day; type: ADME, organism-based; conditions: in vivo, 24 h; outline: as §2
Bone [21] = assay: Drug uptake in Sprague-Dawley rat bone at 1.8 uCi, iv administered as bolus dose after 1 day; type: ADME, organism-based, Bone element; conditions: in vivo, 24 h; outline: as §2
Kidney [22] = assay: Drug uptake in Sprague-Dawley rat kidney at 1.8 uCi, iv administered as bolus dose after 28 days; type: ADME, organism-based; conditions: in vivo, 672 h; outline: as §2
Kidney [23] = assay: Drug uptake in Sprague-Dawley rat kidney at 1.8 uCi, iv administered as bolus dose after 6 hrs; type: ADME, organism-based; conditions: in vivo; outline: as §2
Spleen [24] = assay: Drug uptake in Sprague-Dawley rat spleen at 1.8 uCi, iv administered as bolus dose after 7 days; type: ADME, organism-based; conditions: in vivo, 168 h
Outline: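 Female Sprague Dawley rats, about 13 weeks old on arrival, in five groups of three. Single IV tail-vein bolus of mixed [3H]- and [14C]-labelled conjugate (8.90 and 1.77 µCi/rat), total 5.0 mg/kg. Vehicle was 10% Poloxamer 188 adjusted to pH 8.0 with NaHCO3, then diluted with an equal volume of PBS. Groups killed at 6 h, 1, 7, 14 and 28 days. Spleen radioactivity measured by oxidizer incineration and reported as percent of administered dose, averaged over three rats.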

Spleen [25] = assay: Drug uptake in Sprague-Dawley rat spleen at 1.8 uCi, iv administered as bolus dose after 6 hrs; type: ADME, organism-based; conditions: in vivo; outline: as §2
Spleen [26] = assay: Drug uptake in Sprague-Dawley rat spleen at 1.8 uCi, iv administered as bolus dose after 14 days; type: ADME, organism-based; conditions: in vivo, 336 h; outline: as §2

CCOC(=O)CCCCCCN1C(=O)CC[C@@H]1/C=C/[C@@H](OC(=O)Cc1ccc(COC(=O)N[C@@H](CC(C)C)C(=O)N[C@@H](CCCNC(=N)N)C(=O)Nc2ccc(CO[14C](=O)NCCCC(O)(P(=O)(O)O)P(=O)(O)O)cc2)cc1)C(F)(F)c1ccccc1
Activity (Rattus norvegicus [1]): Non-Toxic
Drug uptake (Kidney [2]): 0.047 %ID
Drug uptake (Bone [3]): 2.44 %ID
Drug uptake (Kidney [4]): 0.02 %ID
Drug uptake (Bone [5]): 5.52 %ID
Drug uptake (Spleen [6]): 0.039 %ID
Drug uptake (Bone [7]): 3.51 %ID
Drug uptake (Liver [8]): 2.5 %ID
Drug uptake (Heart [9]): 0.017 %ID
Drug uptake (Bone [10]): 2.52 %ID
Drug uptake (Brain [11]): 0.012 %ID
Drug uptake (Liver [12]): 7.03 %ID
Drug uptake (Liver [13]): 0.27 %ID
Drug uptake (Heart [14]): 0.009 %ID
Drug uptake (Brain [15]): 0.014 %ID
Drug uptake (Kidney [16]): 0.013 %ID
Drug uptake (Liver [17]): 0.1 %ID
Drug uptake (Liver [18]): 0.61 %ID
Activity (Rattus norvegicus [19]): Non-Toxic
Drug uptake (Spleen [20]): 0.23 %ID
Drug uptake (Bone [21]): 4.63 %ID
Drug uptake (Kidney [22]): 0.0092 %ID
Drug uptake (Kidney [23]): 0.11 %ID
Drug uptake (Spleen [24]): 0.086 %ID
Drug uptake (Spleen [25]): 0.34 %ID
Drug uptake (Spleen [26]): 0.05 %ID
